Screens deposited in PubChem by The Scripps Research Institute Molecular Screening Center.
PLCg1 inh: inhibitors of human phospholipase C gamma1; P19174; 370,000 tested, 0.84% active; inhibition, % at 12.2 µM; purified PLC-gamma1, fluorogenic substrate, fluorescence; in the data active = inhibition above about 9.5%
Tn7 DDE FP: inhibitors of Tn7 peptide binding to human fibrin DD(E); P02675; FP displacement of FITC-Tn7 peptide from fibrin DD(E); 0% = median of compound wells per plate; inhibition, % at 8.3 µM; 370,000 tested, 0.13% active;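 active = inhibition above the mean of compounds falling within the control limits plus 3 SD of them, cut at about 14% in these data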;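 note: 0% = plate median of compound wells and 100% = 10 µM Aha-Tn7 peptide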
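Measure: % inhibition scaled between sample-field median and high-control FP; Test system: human fibrin DD(E); Quantity: 2 µM final DD(E) protein; Doses: one dose, 8.3 µM nominal; Schedule: compound with protein 10 min, then 3 h after probe, room temperature; Detection: fluorescence polarization; Medium: Tris buffer with calcium and detergent, pH 7.8.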
DDE Tn6 FP inh: disrupts Tn6 cyclic peptide binding to fibrin D-Dimer-E complex | 370,000 tested, 0.21% active | inhibition, % at 8.3 µM | P02675 | Fibrin DD(E) TRITC-Tn6 fluorescence polarization displacement;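 active = inhibition above a per-campaign cutoff: mean of compounds within control limits plus 3 SD, cut at about 15% in these data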;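 note: 0% = median of all compound wells on the plate and 100% = blocking peptide control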
ADAM10 inh: inhibits human ADAM10; 370,000 tested, 0.62% active; O14672; inhibition, % at 7 µM; recombinant ADAM10, EDANS/DABCYL FRET peptide cleavage, 3 h;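 active = inhibition above a per-campaign cutoff equal to the mean of compounds falling between control-based bounds plus 3 SD, cut at about 20% in these data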;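 note: 0% = DMSO wells while the 100% control is not disclosed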
PLC-beta3 inh: PLC-beta3 (human) inhibition, primary screen; Q01970; Purified PLC-beta3, fluorogenic substrate, fluorescence; inhibition, % at 12.2 µM; 370,000 tested, 0.18% active; AID 720704; in the data active = inhibition above about 11%;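 note: 0% = median of compound wells on plate and 100% = full blocker control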
Target sequence (Q01970 whole entry, looked up): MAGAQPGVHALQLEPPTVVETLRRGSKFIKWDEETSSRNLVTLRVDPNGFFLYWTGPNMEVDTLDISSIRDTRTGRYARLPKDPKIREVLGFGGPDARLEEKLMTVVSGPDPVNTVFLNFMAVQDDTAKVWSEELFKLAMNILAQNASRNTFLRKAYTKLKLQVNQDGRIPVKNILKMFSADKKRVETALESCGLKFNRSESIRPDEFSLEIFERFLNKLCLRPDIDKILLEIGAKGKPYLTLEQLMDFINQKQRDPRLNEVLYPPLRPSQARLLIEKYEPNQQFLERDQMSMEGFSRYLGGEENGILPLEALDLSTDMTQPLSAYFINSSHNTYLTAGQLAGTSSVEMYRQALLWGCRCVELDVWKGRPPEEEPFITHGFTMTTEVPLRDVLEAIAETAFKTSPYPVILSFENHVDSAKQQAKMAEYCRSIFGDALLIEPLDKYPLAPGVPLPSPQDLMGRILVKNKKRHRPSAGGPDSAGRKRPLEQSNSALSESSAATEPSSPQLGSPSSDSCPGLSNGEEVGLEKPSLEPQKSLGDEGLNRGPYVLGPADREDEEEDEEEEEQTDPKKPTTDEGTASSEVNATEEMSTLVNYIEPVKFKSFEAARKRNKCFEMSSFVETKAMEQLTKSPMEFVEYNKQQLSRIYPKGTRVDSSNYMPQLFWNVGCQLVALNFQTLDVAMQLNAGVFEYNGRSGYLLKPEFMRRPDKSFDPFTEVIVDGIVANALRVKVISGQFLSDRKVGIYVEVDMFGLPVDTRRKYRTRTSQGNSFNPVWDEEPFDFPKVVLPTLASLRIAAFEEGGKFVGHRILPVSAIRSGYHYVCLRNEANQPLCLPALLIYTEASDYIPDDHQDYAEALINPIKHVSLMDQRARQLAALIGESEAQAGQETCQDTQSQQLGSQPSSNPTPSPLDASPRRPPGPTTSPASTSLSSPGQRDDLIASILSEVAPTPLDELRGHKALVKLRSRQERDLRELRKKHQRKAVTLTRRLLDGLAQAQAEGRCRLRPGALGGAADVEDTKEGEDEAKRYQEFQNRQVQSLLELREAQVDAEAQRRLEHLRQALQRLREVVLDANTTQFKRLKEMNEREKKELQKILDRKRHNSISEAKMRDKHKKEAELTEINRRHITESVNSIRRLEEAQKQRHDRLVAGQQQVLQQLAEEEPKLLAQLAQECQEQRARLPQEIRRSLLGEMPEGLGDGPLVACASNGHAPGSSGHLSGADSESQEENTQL
ADAM17 inh: ADAM17 inhibition, QFRET primary screen; 370,000 tested, 0.83% active; P78536; inhibition, % at 6.95 µM; AID 720648; recombinant ADAM17, EDANS/DABCYL FRET peptide cleavage;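 active = inhibition above the mean of compounds lying between control limits plus 3 SD, set per campaign, cut at about 8.5% in these data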;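 note: 0% = DMSO-only wells as the low control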
ADAM10 ctr: ADAM10 inhibition, counter-screen for ADAM17 exosite hits; shares compounds with ADAM17 inh; recombinant ADAM10, EDANS/DABCYL FRET peptide cleavage, 3 h; inhibition, % at 6.95 µM; 2,900 tested, 47% active;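 active = mean inhibition over the triplicate runs exceeds the activity threshold set in the earlier primary screen, cut at about 20% in these data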;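 note: 0% = DMSO wells and 100% = marimastat wells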
ADAM17 confirm: human ADAM17 inhibition, confirmation. shares compounds with ADAM17 inh. recombinant ADAM17, EDANS/DABCYL QFRET peptide cleavage. inhibition, % at 6.95 µM. 2,900 tested, 65% active;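 active = mean inhibition across replicates above the hit cutoff set in the primary screen, cut at about 8.5% in these data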;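 note: 0% = DMSO wells and 100% = marimastat wells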
* marks the source's active call; other numbers are inactive results; . = not tested or not shown. The list is not random: actives were taken first. Their share in the collection is about 2.3%.

SMILES	PLCg1 inh	Tn7 DDE FP	DDE Tn6 FP inh	ADAM10 inh	PLC-beta3 inh	ADAM17 inh	ADAM10 ctr	ADAM17 confirm
CC(C)(C)OC(=O)C[C@@H]1C/C=C\C[C@H](CC(=O)N[C@H](CO)Cc2ccccc2)C(=O)N2CCC[C@H]2COC1=O	3	-5	-2	5	7	9.2*	4	11*
O=C(Nc1sc2c(c1-c1nc3ccccc3s1)CCNC2)C(F)(F)F	-161	0	-6	-121	-200	-34	.	.
CC(Oc1ccc(Cl)cc1)c1ccnn1S(=O)(=O)c1ccccc1 (centres undefined)	6	-9	-13	3	1	8.9*	15	15*
CCOC(=O)c1c(NC(=O)CSc2c[nH]c3ccccc23)sc2c1CCC2	1	-5	-4	18	-3	9.8*	34*	21*
CSc1ccccc1NC(=O)Nc1cccc(Cl)c1	2	1	4	14	3	9.7*	15	10*
COCCNC(=O)C[C@H]1CC[C@H]2[C@@H](COc3ccc(NS(=O)(=O)c4ccc(Cl)cc4)cc3C(=O)N2C)O1	8	1	-7	3	8	-1	.	.
CCCCC[C@H](C)N1C[C@H](COCc2ccccc2)Oc2cc(N3CCC[C@H]3CO)ccc2S1(=O)=O	-1	0	1	16	-4	8	.	.
Cc1ccc(C)c(NC(=O)CN(C)C(=O)c2ccc(COc3ccccc3)cc2)c1	8	-7	-11	7	7	11*	7	6
COc1ccc(Cl)cc1NC(=S)NCCC(c1ccccc1)c1ccccc1	0	7	-2	11	-2	9.8*	20*	9
COc1ccc(-c2c[n+](CC(=O)OC3CC(C)CCC3C(C)C)c3n2CCC3)cc1 (centres undefined)	7	-3	-5	3	-2	-1	.	.
O=C(CN1CCOCC1)Nc1cccc(C(F)(F)F)c1	1	3	-8	2	-6	1	.	.
O=C(c1ccco1)N1CCC(Oc2cccnc2)CC1	1	8	-1	1	0	-2	.	.
O=C(c1ccccc1)c1ccc(C(=O)N2CCN(c3ccc(O)cc3)CC2)cc1	8	-1	4	2	-3	8.7*	-4	1
N#Cc1c(-c2ccccc2)c(-c2ccccc2)nn(CC(=O)NNC(=O)Nc2ccc(Cl)c(Cl)c2)c1=O	-5	-1	-5	9	-1	15*	27*	18*
O=[N+]([O-])c1ccc(O)c(/C=N/n2cnnc2)c1	3	-8	0	15	7	9.2*	11	5
O=S(=O)(c1ccccc1F)N1CCC(c2nc3ccccc3o2)CC1	1	-3	0	-3	6	9.1*	13	4
Cc1ccc(NC(=O)c2ccc3c(c2)OCCO3)cc1S(=O)(=O)Nc1cccc(Cl)c1	4	-2	2	16	2	9.8*	21*	11*
CCOc1ccccc1NS(=O)(=O)c1ccc(-c2cnc(C3CC3)o2)cc1	1	-5	2	7	-5	9.9*	0	5
CN(C)S(=O)(=O)c1cccc(C(=O)N/N=C\c2ccnc3ccccc23)c1	1	-3	-3	-23	-1	0	.	.
Cc1cccc(/C(N)=N/OC(=O)N2CCOCC2)c1	5	1	-4	2	4	13*	14	12*
O=C(O)CCC(=O)c1c[nH]c2ccccc12	-1	-1	0	1	-2	8.9*	9	20*
Cc1cc(C)cc(C(=O)OCCN(C)C2CN(Cc3cn(Cc4ccccc4C(F)(F)F)nn3)S(=O)(=O)C2)c1 (centres undefined)	1	5	-1	3	3	0	.	.
CC(C)(C)c1ccc(-c2nc(NCc3cccnc3)c3ccccc3n2)cc1	-1	-1	0	13	-5	13*	18	12*
O=C(NCC1CCCCC1)c1cccc(S(=O)(=O)N2CCCC2)c1	1	0	-7	-2	-6	0	.	.
COc1ccc(NC(=O)C2Cc3c(-c4ccccc4Oc4ccccc4)ccnc3O2)cc1 (centres undefined)	2	-1	-3	18	-2	9.6*	18	7
SMILES	PLCg1 inh	Tn7 DDE FP	DDE Tn6 FP inh	ADAM10 inh	PLC-beta3 inh	ADAM17 inh	ADAM10 ctr	ADAM17 confirm
CCOC(=O)/C(C#N)=C1/C=CN(Cc2ccccc2)C=N1	9	2	1	10	11	5	.	.
Nc1nc(SCC(=O)Nc2ccccc2-c2ccccc2)n[nH]1	-2	8	6	3	1	-2	.	.
O=C(NNc1ccccc1Br)C(=O)n1ccc2ccccc21	4	-4	-5	17	8	9.5*	-5	1
Cc1cc(C)cc(C(=O)NCC(=O)OCC(=O)N2CCN(S(=O)(=O)c3ccc4ccccc4c3)CC2)c1	0	-2	-5	15	0	10*	26*	12*
O=C(C[n+]1cc(-c2ccccc2)n2c1CCC2)Nc1nc(-c2ccc(F)cc2)cs1	4	0	-1	2	0	1	.	.
O=C(/C=C/c1ccc(O)c([N+](=O)[O-])c1)c1ccc2ccccc2c1	5	6	7	12	-3	-1	.	.
CC1(Cc2ccccc2Cl)C(=O)Nc2ccc(OC(F)(F)F)cc21 (centres undefined)	0	3	-3	13	0	13*	21*	13*
O=C(Cn1c(NCCO)nc2ccccc21)c1ccccc1	-1	0	1	-5	1	-2	.	.
O=C(c1ccncc1)N1CCN(c2ccc(F)cc2)CC1	2	-1	0	4	-1	1	.	.
COc1ccc(NC(=O)O/N=C/c2ccc(Br)cc2)cc1	8	-7	-8	13	-5	10*	-1	1
CCn1nc(C(=O)N[C@@H](CCSC)c2nc3ccccc3[nH]2)c2ccccc2c1=O	0	3	-2	-4	-1	-1	.	.
